In ChEMBL document CHEMBL1127325, “Potent gastrin-releasing peptide (GRP) antagonists derived from GRP (19-27) with a C-terminal DPro psi [CH2NH]Phe-NH2 and N-terminal aromatic residues” (J Med Chem, 1994) one finds IC50 and Activity data, which are given here for 27 molecules.

Molecules are shown by their SMILES. Where a SMILES comes first, the peptide text is derived from it. [ ]: non-standard residue; d: D form. The star is where a group is joined. ProΨ(CH2NH)PheNH2 = NC(=O)[C@H](Cc1ccccc1)NC[C@@H]1CCCN1*; dProψ(CH2NH)PheNH2 = NC(=O)[C@H](Cc1ccccc1)NC[C@H]1CCCN1*; X3 = NC(=O)[C@H](Cc1ccc(O)cc1)NC[C@H]1CCCN1*; Desaminotyrosyl = O=C(CCc1ccc(O)cc1)*; Hydrocinnamoyl = O=C(CCc1ccccc1)*; X9 = O=C(CCN1c2ccccc2Sc2ccccc21)*; X2 = O=C(Cc1ccccc1C(F)(F)F)*; Sar = CNCC(=O)O

The target of assay [1] is T1, Gastrin-releasing peptide receptor (Mus musculus, UniProt P21729). In words: Ability of peptide to inhibit binding of 10 pM [125I]gastrin releasing peptide to S-3T3 cell membrane. In kind it is cell-based. Summed up:
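Swiss 3T3 membranes (10 µg protein) incubated in triplicate with 10 pM [125I]GRP(1-27) in HEPES-KOH pH 6.8 (20 mM) with EGTA, MgCl2, BSA and protease inhibitors, 60 min at 37 °C with shaking. Terminated by filtration through PEI-pretreated GF/B filters, gamma counted. Nonspecific binding taken with 10 nM unlabeled GRP(1-27). IC50 for half-maximal inhibition of specific binding by Hill plot analysis.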

Assay [2] has as its target T1, Gastrin-releasing peptide receptor. Briefly: The ability of the peptide to inhibit the binding of 50 pM [125I]gastrin releasing peptide to intact S-3T3 cells. It is filed as cell-based. Summed up: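 Serially diluted peptides overlaid in triplicate on quiescent Swiss 3T3 monolayers (about 10^5 cells) with 50 pM [125I]GRP in maintenance medium, 30 min at 37 °C. Monolayers washed three times with chilled medium, solubilized, radioactivity counted. IC50 values reported.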

Assay [3] addresses Gastrin-releasing peptide receptor (Mus musculus) (UniProt P21729). In words: Inhibition of 6 nM bombesin induced [3H]thymidine incorporation measured in swiss 3T3 cells using a mitogenicity assay. It is filed as functional, cell-based. Summed up:
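Density-arrested quiescent Swiss 3T3 monolayers treated in triplicate with test peptide (generally log dilutions) plus 6 nM bombesin for 18 h, then pulsed 2 h with 0.5 µCi [3H]thymidine per well. Cells washed with cold PBS, fixed in methanol/acetic acid, solubilized, scintillation counted. IC50 ± SEM over replicate trials; na means no activity at 10^-4 M.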
On the technique in general: Uptake of a labelled nucleoside into DNA is a usual measure of proliferation.

T1 sequence (P21729 whole entry): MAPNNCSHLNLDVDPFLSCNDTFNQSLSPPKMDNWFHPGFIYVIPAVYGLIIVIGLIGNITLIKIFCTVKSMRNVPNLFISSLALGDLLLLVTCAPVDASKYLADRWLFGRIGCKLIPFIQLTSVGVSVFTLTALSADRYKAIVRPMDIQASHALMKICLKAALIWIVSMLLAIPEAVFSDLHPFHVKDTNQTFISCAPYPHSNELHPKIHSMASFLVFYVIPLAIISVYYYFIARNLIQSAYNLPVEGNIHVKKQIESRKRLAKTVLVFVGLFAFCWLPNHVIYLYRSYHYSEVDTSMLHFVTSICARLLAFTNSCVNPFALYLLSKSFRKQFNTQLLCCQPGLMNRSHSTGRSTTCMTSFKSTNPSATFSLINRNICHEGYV
Gastrin-releasing peptide receptor (Mus musculus), sequence (P21729 whole entry): as above

Regarding `CC(C)[C@H](NC(=O)[C@H](C)NC(=O)[C@H](Cc1c[nH]c2ccccc12)NC(=O)[C@H](Cc1cnc[nH]1)NC(=O)C[C@H](C)c1ccccc1)C(=O)N[C@H](C)C(=O)N[C@@H](Cc1cnc[nH]1)C(=O)N1CCC[C@@H]1CN[C@@H](Cc1ccccc1)C(N)=O`, the IC50 in assay [1] came to 0.21 nM; in assay [2], 10 nM.
Take `CC(C)[C@H](NC(=O)[C@H](C)NC(=O)[C@H](Cc1c[nH]c2ccccc12)NC(=O)[C@H](Cc1cnc[nH]1)NC(=O)C[C@@H](C)c1ccccc1)C(=O)N[C@H](C)C(=O)N[C@@H](Cc1cnc[nH]1)C(=O)N1CCC[C@@H]1CN[C@@H](Cc1ccccc1)C(N)=O`: the IC50 in assay [1] is 0.49 nM.
On to `CC(C)[C@H](NC(=O)[C@H](C)NC(=O)[C@H](Cc1c[nH]c2ccccc12)NC(=O)[C@H](Cc1c[nH]cn1)NC(=O)[C@@H](N)Cc1ccc2ccccc2c1)C(=O)N[C@H](C)C(=O)N[C@@H](Cc1c[nH]cn1)C(=O)N1CCC[C@@H]1CN[C@@H](Cc1ccccc1)C(N)=O`, for which the Activity in assay [3] worked out at 45 nM. This molecule also registered a half-inhibitory concentration (IC50) in assay [1] of 7.7 nM.
On to `CC(C)[C@H](NC(=O)[C@H](C)NC(=O)[C@H](Cc1c[nH]c2ccccc12)NC(=O)[C@H](Cc1cnc[nH]1)NC(=O)CCc1cccc(C(F)(F)F)c1)C(=O)N[C@H](C)C(=O)N[C@@H](Cc1cnc[nH]1)C(=O)N1CCC[C@@H]1CN[C@@H](Cc1ccccc1)C(N)=O`, for which the half-maximal inhibitory concentration (IC50) was found to be 0.16 nM in assay [1] and 10 nM in assay [2].
Consider `CC(C)[C@H](NC(=O)[C@H](C)NC(=O)[C@H](Cc1c[nH]c2ccccc12)NC(=O)[C@H](Cc1cnc[nH]1)NC(=O)CCc1ccccc1)C(=O)N[C@H](C)C(=O)N[C@@H](Cc1cnc[nH]1)C(=O)N1CCC[C@@H]1CN[C@H](Cc1ccc2ccccc2c1)C(N)=O`, for which the results for the half-inhibitory concentration (IC50) in assay [1] and in assay [2] were 2 nM and 5 nM, respectively.
For `CC(C)[C@H](NC(=O)[C@H](C)NC(=O)[C@H](Cc1c[nH]c2ccccc12)NC(=O)[C@H](Cc1cnc[nH]1)NC(=O)C1CCc2ccccc2C1)C(=O)N[C@H](C)C(=O)N[C@@H](Cc1cnc[nH]1)C(=O)N1CCC[C@@H]1CN[C@@H](Cc1ccccc1)C(N)=O` (some centres not stated) the same measures were 0.079 nM and 0.3 nM.
Regarding `CC(C)[C@H](NC(=O)[C@H](C)NC(=O)[C@H](Cc1c[nH]c2ccccc12)NC(=O)[C@H](Cc1cnc[nH]1)NC(=O)Cc1cccc(C(F)(F)F)c1)C(=O)N[C@H](C)C(=O)N[C@@H](Cc1cnc[nH]1)C(=O)N1CCC[C@@H]1CN[C@@H](Cc1ccccc1)C(N)=O`, the half-inhibitory concentration (IC50) in assay [1] turned out to be 8.4 nM.
In the case of `CC(C)[C@H](NC(=O)[C@H](C)NC(=O)[C@H](Cc1c[nH]c2ccccc12)NC(=O)[C@H](Cc1cnc[nH]1)NC(=O)c1cc2ccccc2cn1)C(=O)N[C@H](C)C(=O)N[C@@H](Cc1cnc[nH]1)C(=O)N1CCC[C@@H]1CN[C@@H](Cc1ccccc1)C(N)=O`, the IC50 in assay [1] amounted to 0.57 nM. This IC50 is about 15-fold lower than that of the molecule before.
Still for that read-out and setting: as for `CC(C)[C@H](NC(=O)[C@H](C)NC(=O)[C@H](Cc1c[nH]c2ccccc12)NC(=O)[C@H](Cc1cnc[nH]1)NC(=O)Cc1ccc(C(F)(F)F)cc1)C(=O)N[C@H](C)C(=O)N[C@@H](Cc1cnc[nH]1)C(=O)N1CCC[C@@H]1CN[C@@H](Cc1ccccc1)C(N)=O`, the figure is 3.7 nM.
`CC(C)[C@H](NC(=O)[C@H](C)NC(=O)[C@H](Cc1c[nH]c2ccccc12)NC(=O)[C@H](Cc1c[nH]cn1)NC(=O)C1CCc2ccccc2C1)C(=O)N[C@H](C)C(=O)N[C@@H](Cc1c[nH]cn1)C(=O)N1CCC[C@@H]1CN[C@@H](Cc1ccccc1)C(N)=O` (some centres not stated): the Activity in assay [3] came out at 4 nM.
In assay [3], `CC(C)[C@H](NC(=O)[C@H](C)NC(=O)[C@H](Cc1c[nH]c2ccccc12)NC(=O)[C@H](Cc1c[nH]cn1)NC(=O)CCc1cccc(C(F)(F)F)c1)C(=O)N[C@H](C)C(=O)N[C@@H](Cc1c[nH]cn1)C(=O)N1CCC[C@@H]1CN[C@@H](Cc1ccccc1)C(N)=O` showed an Activity of 0.35 nM.
The same measure, in the same setting: as for `CC(C)[C@H](NC(=O)[C@H](C)NC(=O)[C@H](Cc1c[nH]c2ccccc12)NC(=O)[C@H](Cc1c[nH]cn1)NC(=O)CCc1ccccc1)C(=O)N[C@H](C)C(=O)N[C@@H](Cc1c[nH]cn1)C(=O)N1CCC[C@@H]1CN[C@@H](Cc1ccc2ccccc2c1)C(N)=O`, the figure is 40 nM; as for `CC(C)[C@H](NC(=O)[C@H](C)NC(=O)[C@H](Cc1c[nH]c2ccccc12)NC(=O)[C@H](Cc1c[nH]cn1)NC(=O)C[C@@H](C)c1ccccc1)C(=O)N[C@H](C)C(=O)N[C@@H](Cc1c[nH]cn1)C(=O)N1CCC[C@@H]1CN[C@@H](Cc1ccccc1)C(N)=O`, 17 nM; as for `CC(C)[C@H](NC(=O)[C@H](C)NC(=O)[C@H](Cc1c[nH]c2ccccc12)NC(=O)[C@H](Cc1c[nH]cn1)NC(=O)C[C@H](C)c1ccccc1)C(=O)N[C@H](C)C(=O)N[C@@H](Cc1c[nH]cn1)C(=O)N1CCC[C@@H]1CN[C@@H](Cc1ccccc1)C(N)=O`, 0.16 nM.
In turn, `CC(C)[C@H](NC(=O)[C@H](C)NC(=O)[C@H](Cc1c[nH]c2ccccc12)NC(=O)[C@H](Cc1c[nH]cn1)NC(=O)Cc1ccc(C(F)(F)F)cc1)C(=O)N[C@H](C)C(=O)N[C@@H](Cc1c[nH]cn1)C(=O)N1CCC[C@@H]1CN[C@@H](Cc1ccccc1)C(N)=O` gave an Activity in assay [3] of 200 nM.
For `CC(C)[C@H](NC(=O)[C@H](C)NC(=O)[C@H](Cc1c[nH]c2ccccc12)NC(=O)[C@H](Cc1c[nH]cn1)NC(=O)Cc1cccc(C(F)(F)F)c1)C(=O)N[C@H](C)C(=O)N[C@@H](Cc1c[nH]cn1)C(=O)N1CCC[C@@H]1CN[C@@H](Cc1ccccc1)C(N)=O`, the Activity in assay [3] is 260 nM.
Regarding `CC(C)[C@H](NC(=O)[C@H](C)NC(=O)[C@H](Cc1c[nH]c2ccccc12)NC(=O)[C@H](Cc1c[nH]cn1)NC(=O)c1cc2ccccc2cn1)C(=O)N[C@H](C)C(=O)N[C@@H](Cc1c[nH]cn1)C(=O)N1CCC[C@@H]1CN[C@@H](Cc1ccccc1)C(N)=O`, in assay [3], the Activity amounted to 4 nM.
As for `CC(C)[C@H](NC(=O)[C@H](C)NC(=O)[C@H](Cc1c[nH]c2ccccc12)NC(=O)[C@H](Cc1c[nH]cn1)NC(=O)c1cccc2ccccc12)C(=O)N[C@H](C)C(=O)N[C@@H](Cc1c[nH]cn1)C(=O)N1CCC[C@@H]1CN[C@@H](Cc1ccccc1)C(N)=O`, the Activity in assay [3] came out at 0.3 nM.
In assay [3], `CCCCC(NC[C@H]1CCCN1C(=O)[C@H](Cc1cccs1)NC(=O)[C@@H](C)NC(=O)[C@@H](NC(=O)[C@H](C)NC(=O)[C@H](Cc1c[nH]c2ccccc12)NC(=O)[C@H](Cc1c[nH]cn1)NC(=O)CCc1ccccc1)C(C)C)C(N)=O` (some centres not stated) registered an Activity of 300 nM.
On the same count and under the same terms, as for `CC(C)[C@H](NC(=O)[C@H](C)NC(=O)[C@H](Cc1c[nH]c2ccccc12)NC(=O)[C@H](Cc1c[nH]cn1)NC(=O)CCc1ccc(O)cc1)C(=O)N[C@H](C)C(=O)N[C@@H](Cc1c[nH]cn1)C(=O)N1CCC[C@@H]1CN[C@@H](Cc1ccccc1)C(N)=O` (Desaminotyrosyl-HWAV[dA]H-{dProψ(CH2NH)PheNH2}), the figure is 0.16 nM; as for `CC(C)[C@H](NC(=O)[C@H](C)NC(=O)[C@H](Cc1c[nH]c2ccccc12)NC(=O)[C@H](Cc1c[nH]cn1)NC(=O)CCc1ccccc1)C(=O)N(C)CC(=O)N[C@@H](Cc1c[nH]cn1)C(=O)N1CCC[C@H]1CN[C@@H](Cc1ccccc1)C(N)=O` (Hydrocinnamoyl-HWAV[Sar]H-{ProΨ(CH2NH)PheNH2}), 0.43 nM.
Molecule `CC(C)[C@H](NC(=O)[C@H](C)NC(=O)[C@H](Cc1c[nH]c2ccccc12)NC(=O)[C@H](Cc1c[nH]cn1)NC(=O)CCc1ccccc1)C(=O)N[C@H](C)C(=O)N[C@@H](Cc1c[nH]cn1)C(=O)N1CCC[C@@H]1CN[C@@H](Cc1ccc(O)cc1)C(N)=O` (Hydrocinnamoyl-HWAV[dA]H-X3) registered an Activity in assay [3] of 10 nM. Besides, in assay [1], the half-inhibitory concentration (IC50) amounted to 0.33 nM.
For `CC(C)[C@H](NC(=O)[C@H](C)NC(=O)[C@H](Cc1c[nH]c2ccccc12)NC(=O)[C@H](Cc1c[nH]cn1)NC(=O)Cc1ccccc1C(F)(F)F)C(=O)N[C@H](C)C(=O)N[C@@H](Cc1c[nH]cn1)C(=O)N1CCC[C@@H]1CN[C@@H](Cc1ccccc1)C(N)=O` (X2-HWAV[dA]H-{dProψ(CH2NH)PheNH2}) the same measures were 330 nM and 12 nM.
In assay [3], `CC(C)[C@H](NC(=O)[C@H](C)NC(=O)[C@H](Cc1c[nH]c2ccccc12)NC(=O)[C@H](Cc1c[nH]cn1)NC(=O)CCN1c2ccccc2Sc2ccccc21)C(=O)N[C@H](C)C(=O)N[C@@H](Cc1c[nH]cn1)C(=O)N1CCC[C@@H]1CN[C@@H](Cc1ccccc1)C(N)=O` (X9-HWAV[dA]H-{dProψ(CH2NH)PheNH2}) registered an Activity of 29 nM. The molecule also showed an IC50 in assay [1] of 1.9 nM.
The molecule `CC(NC(=O)[C@H](Cc1csc2ccccc12)NC(=O)[C@H](Cc1c[nH]cn1)NC(=O)CCc1ccccc1)C(=O)N[C@H](C(=O)NC(C)C(=O)N[C@@H](Cc1c[nH]cn1)C(=O)N1CCC[C@@H]1CN[C@@H](Cc1ccccc1)C(N)=O)C(C)C` (stereo in doubt) gave an Activity in assay [3] of 430 nM. Moreover, the IC50 in assay [1] came out at 0.75 nM.
Regarding `CC(C)[C@H](NC(=O)[C@H](C)NC(=O)[C@H](Cc1c[nH]c2ccccc12)NC(=O)[C@H](Cc1c[nH]cn1)NC(=O)CCc1ccccc1)C(=O)N[C@H](C)C(=O)N[C@@H](Cc1c[nH]cn1)C(=O)N1CCC[C@@H]1CNC(Cc1ccccc1)C(N)=O` (stereo in doubt), the IC50 in assay [1] is 0.038 nM. In other words, the picomolar range.
Consider `CC(NC(=O)[C@@H](NC[C@H](C)NC(=O)[C@H](Cc1c[nH]c2ccccc12)NC(=O)[C@H](Cc1c[nH]cn1)NC(=O)CCc1ccccc1)C(C)C)C(=O)N[C@@H](Cc1c[nH]cn1)C(=O)N1CCC[C@H]1CN[C@@H](Cc1ccccc1)C(N)=O` (stereo in doubt), for which the Activity in assay [3] was determined as 47 nM. In addition, the half-inhibitory concentration (IC50) in assay [1] was > 10 nM.

By IC50 is commonly meant the concentration needed to halve the response being measured. A low value points to higher potency.
